Experimental data as given in ChEMBL document CHEMBL1127034, “Synthesis, antiproliferative, and antiviral activity of 4-amino-1-(beta-D-ribofuranosyl)pyrrolo[2,3-d]pyridazin-7(6H)-one and related derivatives” (J Med Chem, 1993).

Key:
[1] = species: Homo sapiens; test: Tested for in vitro cell growth inhibition of H.Ep. 2 cells; No significant effect; format: functional, cell-based
Procedure, shortened: (§1)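 H.Ep.2 cells grown in MEM/Earle's with 15% heat-inactivated calf serum, 5% CO2. 2000 cells/well plated in 5% calf serum; compound added 1 day later. […] Top concentration 100 μM.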

[2] = test system: Calu-1; test: Tested for in vitro cell growth inhibition of CALU-1 cells; No significant effect; format: functional, cell-based, Homo sapiens
Procedure, shortened: (§2)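 Adherent tumor lines in RPMI 1640 + 5% fetal bovine serum (UMSCC-10A: MEM-5). Cells/well: UMSCC-10A, CALU-1, NCI-H1437 and HT-29 2000; NCI-H460 1000; DLD-1 1000; SW-620 7500. Compound added 1 day after plating. Sulforhodamine B readout on day 5 (NCI-H460 and SW-620: day 4). IC50 halves growth rate vs control. Top concentration 100 μM.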

[3] = Tested for in vitro cell growth inhibition of NCI-H146 cells; No significant effect; format: functional, cell-based, Homo sapiens
[4] = test system: HFF; test: Tested for cytotoxicity in human foreskin fibroblasts at time of HCMV plaque enumeration; format: functional, cell-based
Procedure, shortened: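 HFF cells (MEM/Earle's, 10% fetal bovine serum), uninfected cells within HCMV plaque-reduction wells. Drug cytopathology scored visually at 30-fold magnification on a 0-4+ scale on the day of staining for plaque enumeration. IC50 from regression against log concentration.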

[5] = test system: Human alphaherpesvirus 1; test: Tested for antiviral activity against Herpes simplex virus type-1 using enzyme immunoassay
[6] = test system: NCI-H417; test: Tested for in vitro cell growth inhibition of NCI-N417 cells; No significant effect; format: functional, cell-based, Homo sapiens
[7] = test system: L1210; test: Tested for in vitro cell growth inhibition of L1210 cells; format: functional, cell-based; settings: Mus musculus
Procedure, shortened: (§3)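 L1210 cell number counted at 0, 48 and 96 h across a range of concentrations. Growth rate is the slope of semilog cell number vs time as percent of control (ratio of control to treated doubling time); the 48-96 h rate is used if growth slowed. IC50 halves growth rate. Top concentration 100 μM.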

[8] = test system: Human betaherpesvirus 5; test: Tested for antiviral activity against human cytomegalovirus by plaque assay; format: functional, organism-based
Procedure, shortened: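 Towne strain HCMV (plaque-purified P0) on HFF monolayers. Inoculum about 50 PFU in 0.2 mL; compounds dissolved in the overlay medium. IC50 from linear regression of percent inhibition vs log concentration. Ganciclovir positive control; assay sets rejected if it deviated >1.5 SD from its mean response.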

[9] = test system: Human betaherpesvirus 5; test: Tested for antiviral activity against human cytomegalovirus by yield reduction assay; format: functional
[10] = Tested for in vitro cell growth inhibition of […] cells; format: functional, cell-based; settings: Homo sapiens; procedure, shortened: as §2
[11] = test system: NCI-H460; test: Tested for in vitro cell growth inhibition of NCI-H460; format: functional, cell-based; settings: Homo sapiens; procedure, shortened: as §2
[12] = species: Homo sapiens; test: Tested for in vitro cell growth inhibition of H.Ep. 2 cells; format: functional, cell-based; settings: HEp-2; procedure, shortened: as §1
[13] = Tested for in vitro cell growth inhibition of NCI-H1437; format: functional; settings: Homo sapiens; procedure, shortened: as §2
[14] = Tested for the inhibition of KB cell growth; format: functional, cell-based; settings: Homo sapiens
Procedure, shortened: (§4)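 KB cells (MEM/Hank's, 5% fetal bovine serum). Growth measured spectrophotometrically after crystal violet staining 2 days after drug treatment. IC50 from linear regression of percent inhibition vs log concentration.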

[15] = test system: Calu-1; test: Tested for in vitro cell growth inhibition of CALU-1 cells; format: functional, cell-based; settings: Homo sapiens; procedure, shortened: as §2
[16] = test system: L1210; test: Tested for in vitro cell growth inhibition of L1210 cells; No significant effect; format: functional, cell-based, Mus musculus; procedure, shortened: as §3
[17] = species: Homo sapiens; test: Tested for in vitro cell growth inhibition of H. Ep. 2 cells; No significant effect; format: functional, cell-based; procedure, shortened: as §1
[18] = Tested for in vitro cell growth inhibition of NCI-H1437 cells; format: functional, cell-based; settings: Homo sapiens; procedure, shortened: as §2
[19] = test system: DLD-1; test: Tested for in vitro cell growth inhibition of DLD-1 cells; format: functional, cell-based; settings: Homo sapiens; procedure, shortened: as §2
[20] = test system: NCI-H460; test: Tested for in vitro cell growth inhibition of NCI-H460 cells; format: functional, cell-based; settings: Homo sapiens; procedure, shortened: as §2
[21] = Tested for in vitro cell growth inhibition of UMSCC-10A cells; format: functional, cell-based; settings: Homo sapiens; procedure, shortened: as §2
[22] = Tested for in vitro cell growth inhibition of NCI-H146 cells; format: functional, cell-based; settings: Homo sapiens
[23] = test system: HT-29; test: Tested for in vitro cell growth inhibition of HT-29 cells; format: functional, cell-based; settings: Homo sapiens; procedure, shortened: as §2
[24] = test system: SW-620; test: Tested for in vitro cell growth inhibition of SW-620 cells; format: functional, cell-based; settings: Homo sapiens; procedure, shortened: as §2
[25] = test system: NCI-H417; test: Tested for in vitro cell growth inhibition of NCI-N417 cells; format: functional, cell-based; settings: Homo sapiens
[26] = Tested for the inhibition against KB cell growth; format: functional, cell-based; settings: Homo sapiens; procedure, shortened: as §4

Nc1nnc(O)c2c1ccn2[C@@H]1O[C@H](CO)[C@@H](O)[C@H]1O
IC50 [1]: Not Active
IC50 [2]: Not Active
IC50 [3]: Not Active
IC50 [4]: > 100000 nM
IC50 [5]: 90000 nM
IC50 [6]: Not Active
IC50 [7]: 74000 nM
IC50 [8]: > 100000 nM

Nc1n[nH]c(=O)c2c1c(Br)cn2[C@@H]1O[C@H](CO)[C@@H](O)[C@H]1O
IC90 [9]: 40 nM
IC50 [10]: 1300 nM
IC50 [4]: 2500 nM
IC50 [11]: 500 nM
IC50 [5]: 2000 nM
IC50 [12]: 200 nM
IC50 [13]: 500 nM
IC50 [7]: 100 nM
IC50 [14]: < 1200 nM
IC50 [8]: 100 nM
IC50 [15]: 230 nM

O=c1[nH][nH]c(=O)c2c1ccn2[C@@H]1O[C@H](CO)[C@@H](O)[C@H]1O
IC50 [16]: Not Active
IC50 [4]: > 100000 nM
IC50 [5]: > 100000 nM
IC50 [8]: > 100000 nM

Nc1nncc2c1ccn2C1O[C@H](CO)[C@@H](O)[C@H]1O (stereo partly specified)
IC50 [16]: Not Active
IC50 [4]: > 100000 nM
IC50 [17]: Not Active
IC50 [5]: > 100000 nM
IC50 [8]: > 100000 nM

Nc1nnc(O)c2c1c(I)cn2C1O[C@H](CO)[C@@H](O)[C@H]1O (stereo partly specified)
IC90 [9]: 20 nM
IC50 [18]: 130 nM
IC50 [19]: 70 nM
IC50 [20]: 200 nM
IC50 [21]: 2500 nM
IC50 [22]: 420 nM
IC50 [23]: 500 nM
IC50 [4]: 1000 nM
IC50 [5]: 4500 nM
IC50 [12]: 76 nM
IC50 [7]: 80 nM
IC50 [14]: 1200 nM
IC50 [24]: 230 nM
IC50 [8]: 400 nM
IC50 [25]: 280 nM
IC50 [15]: 70 nM

Nc1nncc2c1c(Br)cn2C1O[C@H](CO)[C@@H](O)[C@H]1O (stereo partly specified)
IC90 [9]: 1400 nM
IC50 [20]: 11000 nM
IC50 [4]: 100000 nM
IC50 [14]: 12000 nM
IC50 [8]: 121000 nM
IC50 [15]: 11000 nM

Nc1nnc(O)c2c1c(Cl)cn2C1O[C@H](CO)[C@@H](O)[C@H]1O (stereo partly specified)
IC90 [9]: 700 nM
IC50 [4]: 2100 nM
IC50 [5]: 6800 nM
IC50 [7]: 230 nM
IC50 [14]: 6100 nM
IC50 [8]: 200 nM

Nc1ncnc2c1c(Br)cn2[C@@H]1O[C@H](CO)[C@@H](O)[C@H]1O
IC90 [9]: 3500 nM
IC50 [4]: 1200 nM
IC50 [14]: 3000 nM

Nc1nc2c(ncn2COC(CO)CO)c(=O)[nH]1 [GANCICLOVIR]
IC90 [9]: 1800 nM
IC50 [4]: > 100000 nM
IC50 [5]: 3500 nM
IC50 [14]: > 100000 nM
IC50 [8]: 7700 nM

Nc1ncnc2c1ccn2[C@@H]1O[C@H](CO)[C@@H](O)[C@H]1O [TUBERCIDIN]
IC50 [26]: 1000 nM
IC50 [7]: 43 nM
